Assay: Toxicity liver stage against HepG2, at 10uM
Assay type: cell-based
Parameters: test concentration 10 uM, cell line HepG2-A16-CD81EGFP
Conditions: human, HepG2-A16-CD81EGFP cells; read-out: INHIBITION
Procedure, shortened: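 Uninfected HepG2-A16-CD81EGFP cells, 3 × 10^3 per well, 1536-well, plated on prespotted compound at 10 μM final, parasite-free screening media added to match infected plates; puromycin 10 μM positive, DMSO 0.5% negative; run in parallel with 48 h PbLuc assay at 37 °C, 5% CO2; viability by CellTiter-Glo luminescence, normalized to controls.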

Row | Compound | cytotoxicity at 10 µM [%]
1 | Cn1ccc(C(=O)NCCOc2ccc(C(C)(C)C)cc2)cc1=O | 9.71
2 | c1ccc2c(c1)nc1n2[C@@H](CNCc2nccs2)COC1 | -1.4
3 | CCOC(=O)[C@H]1[C@@H](O)C(=O)N(C)C12CCN(C(=O)OCC)CC2 | -7.83
4 | NC(=O)c1c(SCCN2CCOCC2)sc2c(O)cc(=O)[nH]c12 | 1.17
5 | CN(C)S(=O)(=O)c1ccc(-c2nc(C#N)c(NC3CCCCC3)o2)o1 | -16
6 | Cc1cc(C(=O)Nc2n[nH]c(C3CC3)n2)c2c(C)nn(C)c2n1 | 0.583
7 | O=C(N1CCOCC1CO)C1(c2cccs2)CCCC1 (stereo unspecified) | 0.161
8 | O=C(NCC(O)c1ccoc1)Nc1cccs1 (stereo unspecified) | -11.1
9 | CCOC1CC2(CCN(C(=O)COC)CC2)c2cc(F)ccc21 (stereo unspecified) | -136
10 | CCn1cc2c(n1)CN(S(=O)(=O)Cc1ccccc1)CC2COC (stereo unspecified) | 10.6
11 | COc1cc(N2CCCn3cnc(COCCO)c3C2)ncn1 | -3.61
12 | COCCN(C)C(=O)c1nc2c(s1)CCCN2S(C)(=O)=O | -143
13 | O=C(C1CCOCC1)N1CC[C@@H]2[C@H]1CCC(=O)N2c1ccccc1 | 5.5
14 | CCOCC1CN(Cc2ccoc2)Cc2cn(CC3CC3)nc21 (stereo unspecified) | 12.1
15 | Cn1ncc2c1NC(=O)CC2c1c(F)cccc1Cl (stereo unspecified) | 46.1
16 | CC(=O)N1[C@H](Cn2cncn2)C[C@@H]2CN(S(C)(=O)=O)CC[C@@H]21 | -10.9
17 | COCCNS(=O)(=O)c1cccc(CSC)c1 | 11.9
18 | Cc1nn(CC(=O)N2CCN(Cc3cnn(C)c3C)CC2)cc1Cl | -3.22
19 | CCCn1ccc(C(=O)N2CCC(C)CC2)n1 | -7.01

Row | Compound | cytotoxicity at 10 µM [%]
20 | Cc1ncc2c(n1)CCCC2NC(=O)c1ccncc1 (stereo unspecified) | -19.4
21 | CC(=O)N[C@H]1CCO[C@@H](c2cccc(NC(=O)C(C)(C)C)c2)C1 | 6.17
22 | CN1CCCCC1(C)C(=O)N1CCC(c2ccccn2)CC1 (stereo unspecified) | 1.66
23 | Cn1ccc2cc(CC3COCCN(C(=O)c4ccccn4)C3)ccc21 (stereo unspecified) | 4.57
24 | Cc1nc(CNC(=O)C(C)Oc2ccccc2F)no1 (stereo unspecified) | 5.43
25 | CSc1nnc(CNC(=O)Nc2ccccc2Br)n1C | 1.31
26 | Cc1cc(C(F)(F)F)nc(C2CCCN2S(C)(=O)=O)n1 (stereo unspecified) | 2.68
27 | CC(=O)N1CCCCC[C@@H]2[C@@H]1[C@H](c1cccc(F)c1)CN2C(C)=O | 5.21
28 | CC(C)(C)OC(=O)N1CCN(c2cccnc2)CC1C(=O)O (stereo unspecified) | -13.7
29 | Cc1cc(CN(C)Cc2ccccc2N2CCCCC2)n[nH]1 | -2.98
30 | CCc1ocnc1C(=O)N1CCN(c2nncc3ccccc23)CC1 | 6.61
31 | Cc1nonc1NC(=O)CCn1cc(Br)ccc1=O | 0.297
32 | CS(=O)(=O)CCNC(=O)NCCc1cc2ccccc2o1 | 2.8
33 | Cc1ccc(CNC(=O)Nc2nncs2)n1C | -0.545
34 | CCc1ccc(C(=O)NC2CCCN(c3ccn(C)n3)C2=O)o1 (stereo unspecified) | -2.43
35 | CCN(CC)CCN(CC(C)C)c1cc(C(F)(F)F)nc2ncnn12 | -5.39
36 | COc1cccc(NC(=O)CN(C(C)C)C2CC2)c1 | -2.83
37 | COc1ccc(C(C)NS(=O)(=O)c2ccc3c(c2)CCC(=O)N3)cc1F (stereo unspecified) | -49.7
38 | CC1CCN(C(=O)c2sccc2-n2cnnn2)CC1 | 9.33

Row | Compound | cytotoxicity at 10 µM [%]
39 | Cc1csc(C2(NC(=O)CCc3ccncc3)CCCC2)n1 | -12.1
40 | CC(C)(C)c1noc(CCC(=O)N2CCN(Cc3ccco3)CC2)n1 | 6.11
41 | Cc1noc(C)c1CNC(=O)N1CCN(CC2CC2)CC1 | -6.48
42 | O=C(NC1CCCN(c2ccc(OC(F)F)cc2)C1)c1cc[nH]n1 (stereo unspecified) | 3.65
43 | CCc1nsc(N2CCCN(C(=O)c3ccsc3)CC2)n1 | 5.73
44 | CN1CCN(C(=O)c2cc[nH]c(=O)c2)Cc2ccccc21 | -18.1
45 | O=C(c1cccn1-c1ccc2c(c1)OCCO2)N1CCCC1 | -9.42
46 | Cc1cc(C2CCCN(CC(=O)N3CCCc4ccccc43)C2)n[nH]1 (stereo unspecified) | -4.14
47 | CC(CNC(=O)c1cn(-c2ccccc2)nn1)Cn1cccn1 (stereo unspecified) | -41.6
48 | CC1CN(Cc2nnsc2Cl)CCN1c1nccs1 (stereo unspecified) | -39.3
49 | Cc1ccc2nc(CN3CCCCC3C(=O)N3CCOCC3)cn2c1 (stereo unspecified) | 3.13
50 | Cc1ccc(S(=O)(=O)NC(=O)c2cc(S(C)(=O)=O)ccc2C)s1 | 14.1
51 | CN(C)c1nccc(N(C)C2CCN(CC3CCOC3)CC2)n1 (stereo unspecified) | -18.9
52 | Cc1nc(-c2ccccc2)sc1CSCCS(C)(=O)=O | 3.85
53 | CN1CCOC(C(=O)N2CCC3(CCCCC3)C2)C1 (stereo unspecified) | 5.41
54 | O=C(C1SCCc2sccc21)N1CCC(O)CC1 (stereo unspecified) | -7.38
55 | COCCCN1CCC(NC(=O)C(C)C)CC1 | -11.9
56 | CCOc1ncccc1NC(=O)c1cc2c(s1)CCC2 | -15
